From ChEMBL document CHEMBL3745626, “Synthesis of β-boswellic acid derivatives as cytotoxic and apoptotic agents” (Bioorg Med Chem Lett, 2016)
The source made the active and inactive calls. No cut-off for these calls is given here.

How the values were obtained:
[1] = Anticancer activity against human HCT116 cells assessed as growth inhibition at 100 uM after 24 hrs by sulforhodamine B assay; format: functional; details: HCT-116, 24 h
A549 [2] = experiment: Anticancer activity against human A549 cells assessed as growth inhibition at 100 uM after 24 hrs by sulforhodamine B assay; format: functional; details: A549, 24 h
[3] = Anticancer activity against human PC3 cells assessed as growth inhibition at 100 uM after 24 hrs by sulforhodamine B assay; format: functional; details: PC-3, 24 h
[4] = Anticancer activity against human HT1080 cells assessed as growth inhibition at 100 uM after 24 hrs by sulforhodamine B assay; format: functional; details: HT-1080, 24 h
T47D = experiment: Anticancer activity against human T47D cells assessed as growth inhibition after 24 hrs by sulforhodamine B assay; format: functional, cell-based
Summary of the method: (§1)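 SRB assay on human cancer cell lines over a range of concentrations; inhibitory values calculated from concentration–response data, mean ± SD of three experiments.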

[5] = Anticancer activity against human PC3 cells assessed as growth inhibition after 24 hrs by sulforhodamine B assay; format: functional, cell-based; details: PC-3, 24 h; summary of the method: as §1
A549 [6] = experiment: Anticancer activity against human A549 cells assessed as growth inhibition after 24 hrs by sulforhodamine B assay; format: functional, cell-based; details: A549, 24 h; summary of the method: as §1
[7] = Cytotoxicity against human FR2 cells assessed as growth inhibition after 24 hrs by sulforhodamine B assay; format: cell-based; details: FR2, 24 h
[8] = Anticancer activity against human HCT116 cells assessed as growth inhibition after 24 hrs by sulforhodamine B assay; format: functional, cell-based; details: HCT-116, 24 h; summary of the method: as §1
HCT-116 [9] = experiment: Induction of apoptosis in human HCT116 cells assessed as increase in apoptotic body formation after 48 hrs by DAPI staining based fluorescence microscopy; format: functional, cell-based
Summary of the method: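 HCT-116 cells exposed to 1, 2.5 and 5 μM for 48 h, nuclei stained with DAPI and examined by fluorescence microscopy for chromatin condensation and apoptotic bodies; untreated and paclitaxel controls.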

HCT-116 [10] = experiment: Induction of apoptosis in human HCT116 cells assessed as PARP cleavage at 50 nM after 48 hrs by Western blot analysis; format: functional, cell-based

Row | Compound | inhibition at 100 µM [1] [%] | inhibition at 100 µM (A549 [2]) [%] | inhibition at 100 µM [3] [%] | inhibition at 100 µM [4] [%] | IC50 (T47D) [µM] | IC50 [5] [µM] | IC50 (A549 [6]) [µM] | IC50 [7] [µM] | IC50 [8] [µM] | Activity (HCT-116 [9]) | Activity (HCT-116 [10])
1 | COC(=O)[C@@]1(C)C(=O)/C(=C/c2ccc(C)cc2)C[C@]2(C)[C@H]3CC=C4[C@@H]5[C@@H](C)[C@H](C)CC[C@]5(C)CC[C@@]4(C)[C@]3(C)CC[C@@H]12 | 20 | 28 | 11 | 26 | – | – | – | – | – | – | –
2 | COC(=O)[C@@]1(C)C(=O)/C(=C/c2ccc(Cl)cc2)C[C@]2(C)[C@H]3CC=C4[C@@H]5[C@@H](C)[C@H](C)CC[C@]5(C)CC[C@@]4(C)[C@]3(C)CC[C@@H]12 | 0 | 7 | 10 | 6 | – | – | – | – | – | – | –
3 | COC(=O)[C@@]1(C)C(=O)/C(=C/c2ccccc2F)C[C@]2(C)[C@H]3CC=C4[C@@H]5[C@@H](C)[C@H](C)CC[C@]5(C)CC[C@@]4(C)[C@]3(C)CC[C@@H]12 | 0 | 47 | 44 | 23 | – | – | – | – | – | – | –
4 | COC(=O)[C@@]1(C)C(=O)/C(=C/c2cc(C(F)(F)F)cc(C(F)(F)F)c2)C[C@]2(C)[C@H]3CC=C4[C@@H]5[C@@H](C)[C@H](C)CC[C@]5(C)CC[C@@]4(C)[C@]3(C)CC[C@@H]12 | 10 | 5 | 7 | 0 | – | – | – | – | – | – | –
5 | COC(=O)[C@@]1(C)C(=O)/C(=C/c2ccccc2Cl)C[C@]2(C)[C@H]3CC=C4[C@@H]5[C@@H](C)[C@H](C)CC[C@]5(C)CC[C@@]4(C)[C@]3(C)CC[C@@H]12 | 0 | 0 | 25 | 21 | – | – | – | – | – | – | –
6 | COC(=O)[C@@]1(C)C(=O)/C(=C/c2ccc(Cl)cc2Cl)C[C@]2(C)[C@H]3CC=C4[C@@H]5[C@@H](C)[C@H](C)CC[C@]5(C)CC[C@@]4(C)[C@]3(C)CC[C@@H]12 | 49 | 97 | 79 | 100 | > 100 | 69.5 | 56.1 | > 100 | > 100 | – | –
7 | COC(=O)[C@@]1(C)C(=O)/C(=C/c2ccc3ccccc3n2)C[C@]2(C)[C@H]3CC=C4[C@@H]5[C@@H](C)[C@H](C)CC[C@]5(C)CC[C@@]4(C)[C@]3(C)CC[C@@H]12 | 37 | 37 | 44 | 43 | – | – | – | – | – | – | –
8 | CC(=O)O[C@H]1C(=O)[C@@]2(C)[C@H]([C@H](OC(=O)c3ccccc3)[C@]3(O)C[C@H](OC(=O)[C@H](O)[C@@H](NC(=O)c4ccccc4)c4ccccc4)C(C)=C1C3(C)C)[C@]1(OC(C)=O)CO[C@@H]1C[C@@H]2O | – | – | – | – | – | – | – | – | – | Active | Active
9 | COC(=O)[C@@]1(C)C(=O)/C(=C/c2cc(OC)cc(OC)c2)C[C@]2(C)[C@H]3CC=C4[C@@H]5[C@@H](C)[C@H](C)CC[C@]5(C)CC[C@@]4(C)[C@]3(C)CC[C@@H]12 | 21 | 55 | 41 | 17 | – | – | – | – | – | – | –
10 | COC(=O)[C@@]1(C)C(=O)/C(=C/c2cccc([N+](=O)[O-])c2)C[C@]2(C)[C@H]3CC=C4[C@@H]5[C@@H](C)[C@H](C)CC[C@]5(C)CC[C@@]4(C)[C@]3(C)CC[C@@H]12 | 6 | 0 | 10 | 13 | – | – | – | – | – | – | –
11 | COC(=O)[C@@]1(C)C(=O)/C(=C/c2ccccn2)C[C@]2(C)[C@H]3CC=C4[C@@H]5[C@@H](C)[C@H](C)CC[C@]5(C)CC[C@@]4(C)[C@]3(C)CC[C@@H]12 | 100 | 100 | 100 | 95 | 15.6 | 24.4 | 26.1 | 59 | 7.2 | – | –
